Source: ChEMBL document CHEMBL3864128, “Syntheses of new 3-thiazolyl coumarin derivatives, in vitro α-glucosidase inhibitory activity, and molecular modeling studies” (Eur J Med Chem, 2016)

Test: Inhibition of alpha-glucosidase (unknown origin) using PNP glycoside as substrate preincubated for 30 mins followed by substrate addition after 60 mins by spectrophotometric analysis
Parameters: species or system Homo sapiens
Outline: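 Enzyme activity run in 50 mM phosphate buffer, pH 6.8, containing 5% v/v DMSO. Inhibitors pre-incubated with enzyme 30 min at 37 °C, then PNP glycoside substrate added and reaction run 60 min at 37 °C. Absorbance read at 400 nm. Triplicate runs at five concentrations spanning the IC50 estimated in a first round; means adopted.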

Row | SMILES | IC50 [µM]
1 | COc1ccc(/N=c2\scc(-c3cc4ccccc4oc3=O)n2NC(=O)c2ccc(C(C)(C)C)cc2)cc1 | 1.4
2 | COc1ccc(/N=c2\scc(-c3cc4ccccc4oc3=O)n2NC(=O)c2ccccc2O)cc1 | 1.1
3 | COc1ccc(/N=c2\scc(-c3cc4ccccc4oc3=O)n2NC(=O)c2ccccc2OC)cc1 | 16.2
4 | O=C(Nn1c(-c2cc3ccccc3oc2=O)cs/c1=N\c1cccc(Br)c1)c1ccccc1O | 4.06
5 | O=C(Nn1c(-c2cc3ccccc3oc2=O)cs/c1=N\c1ccc(Cl)c(Cl)c1)c1ccccc1O | 0.12
6 | COc1ccc(C(=O)Nn2c(-c3cc4ccccc4oc3=O)cs/c2=N\c2ccc(Cl)c(Cl)c2)c(OC)c1 | 2.5
7 | COc1ccc(/N=c2\scc(-c3cc4ccccc4oc3=O)n2NC(=O)c2ccccc2)cc1 | 6.5
8 | COc1ccc(/N=c2\scc(-c3cc4ccccc4oc3=O)n2NC(=O)c2ccc(OC)cc2)cc1 | 3.6
9 | COc1cc(OC)cc(C(=O)Nn2c(-c3cc4ccccc4oc3=O)cs/c2=N\c2cccc(Br)c2)c1 | 9.19
10 | CC(C)(C)c1ccc(C(=O)Nn2c(-c3cc4ccccc4oc3=O)cs/c2=N\c2ccc(Cl)c(Cl)c2)cc1 | 0.78
11 | COc1ccc(/N=c2\scc(-c3cc4ccccc4oc3=O)n2NC(=O)c2ccc(OC)cc2OC)cc1 | 7.4
12 | COc1ccc(/N=c2\scc(-c3cc4ccccc4oc3=O)n2NC(=O)c2cc(OC)cc(OC)c2)cc1 | 8.1
13 | COc1ccc(/N=c2\scc(-c3cc4ccccc4oc3=O)n2NC(=O)c2ccc(Br)cc2)cc1 | 9.45
14 | COc1ccc(/N=c2\scc(-c3cc4ccccc4oc3=O)n2NC(=O)c2ccc(C)cc2C)cc1 | 2.9
